Screening results (PubChem)
ABCB6 inh 2 = blocks the human ABCB6 transporter | Q9NP58 | K562-ABCB6 porphyrin accumulation, flow cytometry, 1 h; stronger effect = lower value | fluorescence ratio to DMSO, % at 10 µM | 360,000 compounds, 0.19% hits | AID 602162;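 active means fluorescence ratio to DMSO below 75%, the collection mean minus 3 SD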;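 further: signal is porphyrin accumulated inside mitochondria; 100% equals median channel fluorescence of DMSO control wells; lower ratio means ABCB6 inhibition with less porphyrin fluorescence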
Exocytosis inh = blocks lytic granule exocytosis | TALL-104 LAMP-1 surface exposure, flow cytometry; cells stimulated with thapsigargin and PMA | AID 651702 | 360,000 compounds, 0.66% hits | inhibition, % at 10 µM;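 active means inhibition above about 55%, limit read from the data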
MT1-MMP act inh = MT1-MMP (human) activation inhibition; HT1080 RFP-PRO-GFP cells, GFP/RFP ratio fluorescence, overnight; percent of plate control window, DMSO zero; GFP/RFP ratio change, % at 20 µM; 360,000 compounds, 0.061% hits; P50281; AID 651647;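 active means GFP/RFP ratio change of at least 30% with cell ATP level not reduced by more than half and red fluorescence within 50% of control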
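Read-out: GFP/RFP fluorescence ratio; Test system: RFP-PRO-GFP reporter HT1080 cells; Compound dosing: single-point 20 µM compound, 1% DMSO; Times: overnight compound exposure at 37 °C.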
VLA-4 inh = inhibition in a human VLA-4 binding assay | AID 2557 | inhibition, % (about 7 µM as worked out from the volumes in the protocol) | P13612 | VLA-4 expressing cells, ligand binding flow cytometry | 330,000 compounds, 0.2% hits; in the data active means inhibition above about 50%
DAGLB inh = diacylglycerol lipase beta (human) inhibition | 340,000 compounds, 0.059% hits | Q8NCG7 | AID 504411 | inhibition, % at 5.17 µM | HEK293T DAGLB membrane lysate, EnzChek fluorogenic substrate; in the data active means inhibition above about 34%;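 further: 0% = enzyme with vehicle and 100% = wells lacking enzyme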
FGF22 binding = binders of recombinant human FGF22 by thermal shift; SYPRO orange fluorescence; percent of sucrose octasulfate shift, DMSO zero; Q9HCT0; 340,000 compounds, 1.5% hits; AID 651658; activity (Tm shift, normalised), % at 9.99 µM;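 active means mean Tm shift, scaled 0 neutral to 100 positive control, at about 1.3% or above, every replicate too, limit read from the data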
Target sequence (Q9HCT0 whole entry, looked up): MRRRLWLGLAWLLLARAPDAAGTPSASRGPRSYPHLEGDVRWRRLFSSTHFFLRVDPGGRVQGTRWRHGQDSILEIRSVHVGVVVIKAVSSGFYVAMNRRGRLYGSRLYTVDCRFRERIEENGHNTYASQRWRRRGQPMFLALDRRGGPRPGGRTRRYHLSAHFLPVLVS
VLA-4 mod pick = human VLA-4 allosteric modulation in cherry picked compounds; U937 cells, HUTS-21 LIBS mAb binding, flow cytometry; LDV ligand present at threefold Kd; 1,300 compounds, 2% hits; shares compounds with VLA-4 inh; inhibition, % at 6.7 µM; in the data active means inhibition above about 40%;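 further: 0% = ligand without compound and 100% = no ligand background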
An asterisk follows results filed as active; · = no result given. An excerpt weighted towards active compounds, which were near 2% of everything screened.

SMILES | ABCB6 inh 2 | Exocytosis inh | MT1-MMP act inh | VLA-4 inh | DAGLB inh | FGF22 binding | others
O=C(O)[C@H]1[C@H](CO)[C@H]2Cn3c(ccc(-c4ccc(F)cc4)c3=O)[C@@H]1N2CC1CCCCC1 | · | · | · | · | · | 0
COC(=O)[C@@H]1[C@@H](CO)[C@@H]2Cn3c(ccc(C4=CCCC4)c3=O)[C@H]1N2CC1CCCCC1 | · | · | · | · | · | 0
O=C(OC1CC2CCC(N2)C1C(=O)O)c1ccccc1 (stereo not given) | 95 | 0 | -1 | -6 | -2 | 0 | VLA-4 mod pick=3
C=CCC1([C@@H](C)CCC)C(=O)NC(=O)NC1=O | 102 | -3 | 0 | -3 | 1 | 0
COC(=O)[C@H]1[C@H](CO)[C@H]2Cn3c(ccc(-c4ccccc4)c3=O)[C@@H]1N2CC1CC1 | · | · | · | · | · | 0
C[C@H]1CN([C@@H](C)CO)C(=O)CCCn2cc(nn2)CO[C@@H]1CN(C)C(=O)Oc1ccc2ccccc2c1 | · | · | · | · | · | 0
O=C1NC(=S)N(c2ccc(F)cc2)C(=O)/C1=C/c1ccco1 | · | · | · | 0 | · | ·
CCOC(=O)[C@@H]1[C@@H]2NC(=S)N(C)[C@@]1(COCc1ccc(OC)cc1)Oc1ccccc12 | · | · | · | · | · | 0
O=C1/C(=C\c2ccc(Cl)c(Cl)c2)N2CCC1CC2 | 98 | 94* | -2 | 8 | -2 | 0
COc1cccc(-c2sc3ccccc3c2-c2ccc(OCCN3CCOCC3)cc2)c1 | 100 | 10 | -8 | 17 | -8 | 0 | VLA-4 mod pick=-1
O=C(COC(=O)c1cccc(O)c1)Nc1ccc(Cl)cc1C(=O)c1ccccc1 | 97 | 4 | 3 | 5 | -7 | 52*
COc1ccc(-n2c(CN3CCOCC3)nc3ccccc3c2=O)c(OC)c1 | 101 | -9 | 0 | 7 | 1 | 0
C/C=C/c1ccc([C@@H]2[C@@H](CO)N3CCCCN(C(=O)Cc4cccnc4)C[C@@H]23)cc1 | · | · | · | · | · | 0
Cc1cc(C=O)c(C)n1C(C)C | 99 | 0 | -2 | 0 | 0 | 43*
COc1ccc2nc3oc(C(=O)N4CCC5(CC4)OCCO5)cc3cc2c1 | 109 | -2 | 1 | 7 | -2 | 44*
COC(=O)[C@@H]1[C@@H](CO)[C@@H]2Cn3c(ccc(/C=C/c4ccccc4)c3=O)[C@H]1N2C(=O)C1CC1 | · | · | · | · | · | 0
O=C1NC(=O)C(=Cc2ccc(-c3ccc(F)cc3O)o2)C(=O)N1 | 101 | 11 | -26 | -13 | 3 | 43*
O=C1NC(=O)C(=Cc2ccc(-c3ccc(Cl)cc3)o2)C(=O)N1 | 102 | -11 | -8 | 26 | 5 | ·
O=C1NC(=O)C(=Cc2ccc(Sc3ccccc3)o2)C(=O)N1 | 87 | 98* | 3 | 9 | 11 | 0
O=C(O)c1ccc(Cl)nc1 | 95 | 3 | 0 | -1 | 0 | 43*
CC(=O)Nc1ccc(OCCF)cc1 | 101 | -1 | 6 | -14 | -4 | 43*
CCCC(C)C1(CC)C(=O)NC(=O)N=C1N (stereo not given) | 96 | -1 | 0 | 13 | -1 | 44*
CC1(C)C[C@H]2C=C(C=O)[C@]3(C=O)C[C@]3(C)[C@H]2C1 | 96 | 46 | -10 | 65* | 7 | 0 | VLA-4 mod pick=48*
CN1C(=O)C(=Cc2ccc(Sc3ccccc3)o2)C(=O)N(C)C1=S | 11* | 12 | 36 | 23 | 5 | 0
C[C@]12CC[C@H](O)C[C@H]1CC[C@@H]1[C@@H]2C[C@@H](O)[C@]2(C)[C@@H](C3=CC(=O)OC3)CC[C@]12O | 97 | -1 | -36 | 51* | -1 | 0 | VLA-4 mod pick=-2
SMILES | ABCB6 inh 2 | Exocytosis inh | MT1-MMP act inh | VLA-4 inh | DAGLB inh | FGF22 binding | others
CCCN1[C@@H]2c3ccc(-c4ccc(F)cc4)c(=O)n3C[C@H]1[C@H](CO)[C@H]2C(=O)OC | · | · | · | · | · | 0
Cc1cccc(OP(=O)(Nc2ccc(F)cc2)Oc2cccc(C)c2)c1 | 99 | 3 | 3 | 20 | -4 | 43*
COC(=O)[C@H]1[C@H](CO)[C@H]2Cn3c(ccc(-c4ccccc4F)c3=O)[C@@H]1N2Cc1ccccc1 | · | · | · | · | · | 0
CC(=O)Nc1ccccc1C(=O)OCc1cccc(F)c1 | 85 | 2 | 0 | 56* | -5 | 0
CC=Cc1ccc2n(c1=O)C[C@H]1[C@H](CO)[C@@H](C(=O)OC)[C@@H]2N1CC1CCOCC1 (mixture of isomers) | · | · | · | · | · | 0
COCOC1CCC2C3CCC4=CC(=O)CCC4=C3C=CC12C (stereo not given) | 106 | -2 | -8 | · | 0 | 0
N#Cc1cccc(-c2ccc([C@@H]3[C@H]4CN(C(=O)Cc5ccccc5)CCCCN4[C@H]3CO)cc2)c1 | · | · | · | · | · | 0
O=C(O)[C@H]1[C@H](CO)[C@H]2Cn3c(ccc(-c4ccccc4)c3=O)[C@@H]1N2C(=O)C1CCCCC1 | · | · | · | · | · | 0
Cc1c(C=C2C(=O)NC(=O)NC2=O)c(=O)n(-c2ccccc2)n1C | 97 | 0 | -8 | -8 | 1 | 0
COCC(=O)N1[C@@H]2Cn3c(ccc(C4=CCCC4)c3=O)[C@H]1[C@@H](C(=O)OC)[C@@H]2CO | · | · | · | · | · | 0
O=c1c2ccccc2[se]n1-c1ccccc1 | 95 | 82* | -9 | -1 | -2 | 0
O=C(O)[C@@H]1[C@@H](CO)[C@@H]2Cn3c(ccc(-c4ccccc4)c3=O)[C@H]1N2C(=O)C1CCCCC1 | · | · | · | · | · | 0
CC1CCC(C(C)C)C(OC(=O)Cn2c(COc3ccccc3)[n+](C)c3ccccc32)C1 (stereo not given) | 97 | 84* | -33 | -21 | 5 | 42
CC1(O)CCC2C3CCC4=CC(=O)CCC4=C3C=CC21C (stereo not given) | 95 | 1 | 2 | · | -2 | 43*
O=C(COC(=O)c1cc(Br)cc(Br)c1O)NC12CC3CC(CC(C3)C1)C2 | 100 | 9 | 4 | · | · | 1.7*
CC(=O)Nc1ccccc1C(=O)OCc1ccc(C(=O)c2ccccc2)cc1 | 93 | -2 | 5 | · | -9 | ·
CC(Cc1ccccc1)NCc1ccccc1O (stereo not given) | 99 | -1 | -1 | -15 | 1 | 0
COC(=O)[C@H]1[C@H](CO)[C@H]2Cn3c(ccc(-c4ccccc4F)c3=O)[C@@H]1N2Cc1ccncc1 | · | · | · | · | · | 0
O=C1NC(=O)C(=Cc2ccco2)C(=O)N1 | 105 | 23 | -2 | · | 0 | 44*
COC(=O)C1CN(C#N)N(c2ccc(Cl)cc2)C12c1ccccc1-c1ccccc12 (stereo not given) | 90 | 69* | -34 | 62* | 22 | · | VLA-4 mod pick=53*
CCN(CC)c1nc2c(C)cccn2c(=O)c1C=C1C(=O)NC(=O)NC1=O | 38* | 0 | -5 | 20 | -1 | 0
NC(=O)Cn1cc(C(=O)c2ccccc2)c2ccccc21 | 98 | -1 | 0 | -7 | -2 | 0 | VLA-4 mod pick=0
COC(=O)[C@@H]1[C@@H](CO)[C@@H]2Cn3c(cccc3=O)[C@H]1N2Cc1nccs1 | · | · | · | · | · | 0
